Data set [1] deals with T1, Muscarinic acetylcholine receptor M1 (Homo sapiens, UniProt P11229).
T1 sequence (P11229 whole entry): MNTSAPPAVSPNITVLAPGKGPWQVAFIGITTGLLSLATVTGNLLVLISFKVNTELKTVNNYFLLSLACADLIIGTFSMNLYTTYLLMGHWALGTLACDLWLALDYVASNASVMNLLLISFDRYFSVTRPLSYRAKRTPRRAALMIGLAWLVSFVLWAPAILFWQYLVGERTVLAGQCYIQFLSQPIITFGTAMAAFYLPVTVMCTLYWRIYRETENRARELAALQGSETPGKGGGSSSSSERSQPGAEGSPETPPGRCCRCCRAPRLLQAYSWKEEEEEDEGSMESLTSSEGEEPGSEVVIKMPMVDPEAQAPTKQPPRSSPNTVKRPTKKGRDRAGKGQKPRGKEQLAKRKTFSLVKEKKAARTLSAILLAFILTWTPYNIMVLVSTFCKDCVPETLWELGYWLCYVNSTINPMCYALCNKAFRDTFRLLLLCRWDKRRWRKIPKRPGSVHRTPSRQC
The data set is described as follows: Agonist activity at human muscarinic M1 receptor expressed in HEK293T cells co-expressing Galpha subunit and PLC-beta3 by split luciferase complementation assay. The data set is classed as cell-based.

Data set [2] in a line: Chemical stability of the compound at 50 uM incubated for 120 mins under dark conditions by UV-vis spectroscopic analysis. Format: physicochemical. The following applies: 2 h.
In data set [3] the target is Muscarinic acetylcholine receptor. As to the kind of experiment: Displacement of [3H]-QNB from muscarinic receptor in rat brain membranes incubated for 45 mins under irradiation exposure at 365 nm by radioligand binding assay. The data set is classed as cell membranes. The method in brief: (§1)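 Rat brain cortex membranes (meninges and white matter removed, homogenized and centrifuged twice at 50,000 x g, stored at -80 °C). Each tube held 20 μg membrane protein, 200 pM [³H]QNB and competitor at varying concentrations in 10 mM Tris-HCl pH 7.0 with 6 mM MgCl₂, incubated 45 min at 25 °C. Nonspecific binding was defined with 2 μM atropine. Samples were filtered on glass fiber, washed twice with ice-cold buffer and counted by scintillation.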
(Displacement assays read how much labelled ligand stays bound in the presence of the test substance.)

The target is the same in data set [4]. The data set is described as follows: Displacement of [3H]-QNB from muscarinic receptor in rat brain membranes incubated for 45 mins under dark conditions by radioligand binding assay. Format: cell membranes. Put shortly:
as §1

Compound `C[N+](C)(C)CC#CCOC1=NOCC1` gave a pEC50 in data set [1] of 8.9.
`C[N+](C)(CC#CCOC1=NOCC1)Cc1cc(F)c(/N=N\c2c(F)cccc2F)c(F)c1.[Br-]`: the Stability entry in data set [2] is recorded as “Stable”. Besides, the pEC50 in data set [1] was 7.14.
Compound `C[N+](C)(CC#CCOC1=NOCC1)CCCCCC[N+](C)(C)CC#CCOC1=NOCC1` gave a pEC50 in data set [1] of 6.77.
Same read-out and setting: in the case of `C[N+](C)(CC#CCOC1=NOCC1)CCCC[N+](C)(C)CC#CCOC1=NOCC1` it was 6.49; in that of `C[N+](C)(CC#CCOC1=NOCC1)CCCCCCCC[N+](C)(C)CC#CCOC1=NOCC1`, 6.89.
Regarding `C[N+](C)(CC#CCOC1=NOCC1)Cc1cc(F)c(/N=N/c2c(F)cccc2F)c(F)c1.[Br-]`, the figures for the pIC50 in data set [3] and in data set [4] were 5.4 and 5.25, respectively. Further, the Stability result in data set [2] is given as “Stable”. The compound also gave a pEC50 in data set [1] of 7.2.
With `C[N+](C)(CC#CCOC1=NOCC1)Cc1cc(F)c(/N=N/c2c(F)cc(C[N+](C)(C)CC#CCOC3=NOCC3)cc2F)c(F)c1.[Br-].[Br-]`, the pIC50 was determined as 6.44 in data set [3] and 6.82 in data set [4]. Besides, the Stability entry in data set [2] is “Stable”. In data set [1], this compound registered a negative logarithm of the EC50 (pEC50) of 8.97.
For the compound `C[N+](C)(CC#CCOC1=NOCC1)Cc1ccc(/N=N\c2ccc(C[N+](C)(C)CC#CCOC3=NOCC3)cc2)cc1.[Br-].[Br-]`, in data set [2], the Stability result is listed as “Stable”. Further, in data set [1], the pEC50 is 7.49.
In the case of `C[N+](C)(CC#CCOC1=NOCC1)Cc1ccc(/N=N/c2ccccc2)cc1.[Br-]`, the pIC50 was found to be 5.13 in data set [3] and 5.15 in data set [4]. In addition, the Stability entry in data set [2] was “Stable”. For the same compound, the pEC50 in data set [1] stood at 5.49.
In the case of `C[N+](C)(CC#CCOC1=NOCC1)Cc1cc(F)c(/N=N\c2c(F)cc(C[N+](C)(C)CC#CCOC3=NOCC3)cc2F)c(F)c1.[Br-].[Br-]`, in data set [2], the Stability result is reported as “Stable”. For the same compound, the pEC50 in data set [1] came to 8.3.
`C[N+](C)(CC#CCOC1=NOCC1)Cc1ccc(/N=N\c2ccccc2)cc1.[Br-]`: the Stability entry in data set [2] is recorded as “Stable”. The compound also yielded a pEC50 in data set [1] of 5.68.
As to `C[N+](C)(CC#CCOC1=NOCC1)CCCCCCCCCC[N+](C)(C)CC#CCOC1=NOCC1`, the pEC50 in data set [1] amounted to 7.86.

As usually defined, the pEC50 is −log10 of the EC50, conventionally taken in molar units. A word on the pIC50: it is the IC50 on a negative log10 scale, so that one unit is a factor of ten.
